IC50 and EC50 data for 30 compounds are collected here from ChEMBL document CHEMBL1136800 (J Med Chem, 2003).

In assay [1] the target is cGMP-specific 3',5'-cyclic phosphodiesterase (Bos taurus, UniProt Q28156). Briefly: Inhibitory activity against bovine PDE5 (phosphodiesterase-5).
A short description of assay [2]: Increase in intracellular cGMP concentration in atrial natriuretic factor treated rat aortic smooth muscle cells. As to conditions: Aorta. It is filed as functional, tissue-based. The procedure, abridged: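 Primary rat aortic smooth muscle cells grown in DMEM with 10% FCS and used at confluence (3-5 days). Compound in PBS for 30 min at 37 °C, then ANF 0.1 µM for 10 min at 37 °C. Intracellular cGMP extracted with 65% ethanol and measured by scintillation proximity immunoassay, in triplicate wells; DMSO ≤0.1%. EC50 is the concentration giving half the maximal cGMP increase seen at saturating compound.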

Assay [3] has as its target cGMP-dependent 3',5'-cyclic phosphodiesterase (Homo sapiens, UniProt O00408). Briefly: Inhibition of human recombinant PDE2 (phosphodiesterase 2). The method in brief:
(§1)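 Incubated 30 min at 30 °C under initial-velocity conditions (≤10-15% hydrolysis). Product separated on QAE Sephadex and counted by scintillation; final DMSO 2%.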

For another assay, the target named is Phosphodiesterase 3B (Bos taurus, UniProt E1BN64). Briefly: Inhibition of bovine aorta PDE3 (phosphodiesterase 3). The method in brief:
as §1

The target in another assay is Phosphodiesterase 1 (Bos taurus, UniProt Q01061+P14100). Description: Inhibition of bovine aorta PDE1 (phosphodiesterase 1). It is filed as protein assay. The procedure, abridged: as §1
In another assay the target is Phosphodiesterase 4 (Homo sapiens, UniProt P27815+Q08499+Q07343+Q08493). Briefly: Inhibition of human recombinant PDE4 (phosphodiesterase 4). It is filed as protein assay. The method in brief: as §1

pEC50, pIC50: −log10 of the molar value. A value given as a limit tells only on which side of the number the result lay.

cGMP-dependent 3',5'-cyclic phosphodiesterase, sequence (O00408 whole entry): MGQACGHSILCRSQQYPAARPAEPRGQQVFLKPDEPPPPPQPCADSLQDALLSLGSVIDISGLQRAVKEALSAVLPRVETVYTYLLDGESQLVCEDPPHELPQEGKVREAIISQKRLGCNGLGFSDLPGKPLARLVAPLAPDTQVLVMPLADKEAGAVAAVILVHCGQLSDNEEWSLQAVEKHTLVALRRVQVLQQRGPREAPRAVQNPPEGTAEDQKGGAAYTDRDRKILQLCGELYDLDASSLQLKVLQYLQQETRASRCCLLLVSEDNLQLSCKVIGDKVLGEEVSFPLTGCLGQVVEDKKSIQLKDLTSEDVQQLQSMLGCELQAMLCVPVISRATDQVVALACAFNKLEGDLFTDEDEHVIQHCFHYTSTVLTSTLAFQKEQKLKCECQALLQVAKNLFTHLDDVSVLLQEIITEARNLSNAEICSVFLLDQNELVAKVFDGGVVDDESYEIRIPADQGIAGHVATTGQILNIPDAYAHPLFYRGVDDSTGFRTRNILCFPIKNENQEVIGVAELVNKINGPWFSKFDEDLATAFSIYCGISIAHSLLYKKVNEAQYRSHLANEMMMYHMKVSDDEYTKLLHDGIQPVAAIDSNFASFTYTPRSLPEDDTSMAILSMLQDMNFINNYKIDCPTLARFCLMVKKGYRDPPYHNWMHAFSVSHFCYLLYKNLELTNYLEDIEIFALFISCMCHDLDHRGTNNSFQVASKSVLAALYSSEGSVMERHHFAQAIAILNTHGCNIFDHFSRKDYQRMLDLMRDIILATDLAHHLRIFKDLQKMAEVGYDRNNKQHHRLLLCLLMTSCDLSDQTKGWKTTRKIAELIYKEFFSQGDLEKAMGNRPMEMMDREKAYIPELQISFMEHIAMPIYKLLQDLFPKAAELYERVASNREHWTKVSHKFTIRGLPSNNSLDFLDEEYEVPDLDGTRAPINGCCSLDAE
Phosphodiesterase 3B, sequence (E1BN64 whole entry): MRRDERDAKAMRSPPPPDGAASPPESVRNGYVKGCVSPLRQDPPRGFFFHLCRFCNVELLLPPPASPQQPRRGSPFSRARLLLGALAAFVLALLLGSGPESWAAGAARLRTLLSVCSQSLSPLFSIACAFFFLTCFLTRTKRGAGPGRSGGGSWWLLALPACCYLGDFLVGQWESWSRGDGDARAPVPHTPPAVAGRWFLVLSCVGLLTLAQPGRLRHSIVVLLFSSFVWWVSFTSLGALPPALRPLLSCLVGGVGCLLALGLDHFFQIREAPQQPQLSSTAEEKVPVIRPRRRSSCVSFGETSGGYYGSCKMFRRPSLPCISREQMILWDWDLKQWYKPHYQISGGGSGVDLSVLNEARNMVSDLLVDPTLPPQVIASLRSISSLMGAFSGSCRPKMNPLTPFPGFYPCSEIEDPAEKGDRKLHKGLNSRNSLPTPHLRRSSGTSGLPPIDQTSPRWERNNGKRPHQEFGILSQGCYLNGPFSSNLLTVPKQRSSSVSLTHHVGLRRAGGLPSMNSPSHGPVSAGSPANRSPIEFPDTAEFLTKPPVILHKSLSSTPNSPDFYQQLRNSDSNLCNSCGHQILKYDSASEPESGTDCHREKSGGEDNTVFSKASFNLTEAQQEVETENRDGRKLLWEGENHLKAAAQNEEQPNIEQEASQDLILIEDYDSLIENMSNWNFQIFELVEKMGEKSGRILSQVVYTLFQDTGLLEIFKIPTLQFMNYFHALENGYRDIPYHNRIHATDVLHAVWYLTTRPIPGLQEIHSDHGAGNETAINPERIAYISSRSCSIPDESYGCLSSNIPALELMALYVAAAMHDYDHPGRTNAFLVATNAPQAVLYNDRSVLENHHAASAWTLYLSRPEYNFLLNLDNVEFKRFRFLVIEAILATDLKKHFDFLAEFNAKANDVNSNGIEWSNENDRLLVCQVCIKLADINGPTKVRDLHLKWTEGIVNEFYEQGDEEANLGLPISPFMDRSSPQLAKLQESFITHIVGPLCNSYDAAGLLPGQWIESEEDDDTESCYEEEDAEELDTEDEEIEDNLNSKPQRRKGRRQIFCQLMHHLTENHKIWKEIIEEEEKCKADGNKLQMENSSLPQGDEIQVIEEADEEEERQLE

For orientation: pIC50 means −log10 of the IC50, conventionally taken in molar units. Usually pEC50 stands for the EC50 on a negative log10 scale, so that one unit is a factor of ten. The low end stands for a large EC50, the high end for a small EC50. `COc1ccc([C@H]2c3[nH]c4ccccc4c3C[C@@H]3C(=O)NC(=O)N23)cc1` gave a pIC50 in assay [1] of 7.70. The same compound had a negative-log EC50 (pEC50) in assay [2] of 5.52.
Turning to `COc1ccc([C@@H]2c3[nH]c4ccccc4c3C[C@@H]3C(=O)N(C4CCCCC4)C(=O)N23)cc1`, the pIC50 in assay [1] is 8.15; in assay [3], under 5.00; at Phosphodiesterase 3B, under 5.00; against Phosphodiesterase 1, under 5.00; on Phosphodiesterase 4, under 5.00. The same compound gave a pEC50 in assay [2] of 6.52.
With `CCCCN1C(=O)[C@H]2Cc3c([nH]c4ccccc34)[C@@H](c3ccc(Cl)cc3)N2C1=O`, in assay [1], the pIC50 was 7.30. Further, the pEC50 in assay [2] was under 5.00.
In assay [1], `CCCCN1C(=O)[C@H]2Cc3c([nH]c4ccccc34)[C@@H](c3cccnc3)N2C1=O` had a pIC50 of 7.05.
In turn, `CCCCN1C(=O)[C@H]2Cc3c(n(C)c4ccccc34)[C@@H](c3ccc(OC)cc3)N2C1=O` showed a negative-log IC50 (pIC50) in assay [1] of under 5.00.
Regarding `CCN1C(=O)[C@H]2Cc3c([nH]c4ccccc34)[C@@H](c3ccc(OC)cc3)N2C1=O`, the negative-log IC50 (pIC50) in assay [1] was 8.00. Besides, the negative logarithm of the EC50 (pEC50) in assay [2] is 6.40.
For `COc1ccc([C@H]2c3[nH]c4ccccc4c3C[C@@H]3C(=O)N(CCc4ccccn4)C(=O)N23)cc1` the same measures were 8.22 and 5.82.
In assay [1], `CCCCN1C(=O)[C@H]2Cc3c([nH]c4ccccc34)[C@H](c3ccc(C#N)cc3)N2C1=O` gave a pIC50 of 6.52.
For `COc1ccc([C@H]2c3[nH]c4ccccc4c3C[C@@H]3C(=O)N(CCN(C)C)C(=O)N23)cc1`, the pIC50 in assay [1] was 7.52. For the same compound, the negative-log EC50 (pEC50) in assay [2] was 5.46.
For `COc1ccc([C@H]2c3[nH]c4ccccc4c3C[C@@H]3C(=O)N(C4CCCCC4)C(=O)N23)cc1` the same measures were 8.52 and 7.00.
For `CCCCN1C(=O)[C@H]2Cc3c([nH]c4ccccc34)[C@@H](c3cccc(Cl)c3)N2C1=O` the same measures were 7.30 and 5.40.
The term IC50 denotes the midpoint of a concentration-inhibition curve. For `COc1ccc([C@@H]2c3[nH]c4ccccc4c3C[C@@H]3C(=O)N(Cc4ccccc4)C(=O)N23)cc1`, the values for the negative-log IC50 (pIC50) (in assay [1]; in assay [3]; at Phosphodiesterase 3B) were 8.40, under 5.00 and under 5.00, respectively. Also, the 50% inhibitory concentration (IC50) at Phosphodiesterase 1 and on Phosphodiesterase 4 was over 10000 nM in each case. The negative logarithm of the EC50 (pEC50) in assay [2] was 6.82.
For `CCCCN1C(=O)[C@H]2Cc3c([nH]c4ccccc34)[C@@H](c3ccc(C#N)cc3)N2C1=O`, in assay [1], the pIC50 was 6.05.
For `CCCCN1C(=O)[C@H]2Cc3c([nH]c4ccccc34)[C@@H](c3ccoc3)N2C1=O`, in assay [1], the pIC50 is 7.00.
Turning to `CCCCN1C(=O)[C@H]2Cc3c([nH]c4ccccc34)[C@@H](c3ccncc3)N2C1=O`, the pIC50 in assay [1] was 6.52; at Phosphodiesterase 3B, under 5.00. Moreover, the figures for the IC50 against Phosphodiesterase 1 and at Phosphodiesterase 4 were 2000 nM and over 10000 nM, respectively.
Take `CCN1C(=O)[C@H]2Cc3c([nH]c4ccccc34)[C@H](c3ccc(OC)cc3)N2C1=O`: the pIC50 in assay [1] is 8.15. Further, in assay [2], the pEC50 was 5.82.
Turning to `CCCCN1C(=O)[C@H]2Cc3c([nH]c4ccccc34)[C@@H](c3ccsc3)N2C1=O`, in assay [1], the pIC50 is 7.52.
`CCCCN1C(=O)[C@H]2Cc3c([nH]c4ccccc34)[C@H](c3ccccc3)N2C1=O` had a negative logarithm of the IC50 (pIC50) in assay [1] of 7.70. Besides, in assay [2], the pEC50 was 5.70.
As for `CCCCN1C(=O)[C@H]2Cc3c([nH]c4ccccc34)[C@H](c3ccc(OC)cc3)N2C1=O`, the negative logarithm of the IC50 (pIC50) (in assay [3]; against Phosphodiesterase 3B) was under 5.00 throughout. The half-inhibitory concentration (IC50) against Phosphodiesterase 1 and on Phosphodiesterase 4 was over 10000 nM throughout. Moreover, the pEC50 in assay [2] is 6.00.
Take `COc1ccc([C@H]2c3[nH]c4ccccc4c3C[C@@H]3C(=O)N(Cc4cccnc4)C(=O)N23)cc1`: the negative logarithm of the IC50 (pIC50) in assay [1] is 7.70. Moreover, the pEC50 in assay [2] is 5.26.
`COc1ccc([C@H]2c3[nH]c4ccccc4c3C[C@@H]3C(=O)N(Cc4ccccc4)C(=O)N23)cc1`: in assay [1], the pIC50 was 7.74. Besides, the negative-log EC50 (pEC50) in assay [2] is under 5.00.
On to `COc1ccc([C@@H]2c3[nH]c4ccccc4c3C[C@@H]3C(=O)N(C)C(=O)N23)cc1`, for which the pIC50 in assay [1] is 8.00. Further, the negative-log EC50 (pEC50) in assay [2] was 6.00.
In the case of `CCCCN1C(=O)[C@H]2Cc3c([nH]c4ccccc34)[C@H](c3ccc(Cl)cc3)N2C1=O`, in assay [1], the negative-log IC50 (pIC50) is 7.70. Further, in assay [2], the negative-log EC50 (pEC50) is 5.82.
Turning to `COc1ccc([C@H]2c3[nH]c4ccccc4c3C[C@@H]3C(=O)N(CCN4CCCC4)C(=O)N23)cc1`, the negative-log IC50 (pIC50) in assay [1] was 7.00. In assay [2], the pEC50 was 5.00.
As to `CCCCN1C(=O)[C@H]2Cc3c([nH]c4ccccc34)[C@@H](c3ccc(OC)cc3)N2C1=O`, the negative-log IC50 (pIC50) (in assay [3]; at Phosphodiesterase 3B) was under 5.00 throughout. The half-maximal inhibitory concentration (IC50) against Phosphodiesterase 1 and at Phosphodiesterase 4 was over 10000 nM in each case. The compound further gave a negative logarithm of the EC50 (pEC50) in assay [2] of 6.15.
For the compound `CCCCN1C(=O)[C@H]2Cc3c([nH]c4ccccc34)[C@@H](c3ccccc3)N2C1=O`, in assay [1], the pIC50 was 7.22. The same compound showed a pEC50 in assay [2] of 5.30.
In assay [1], `CCOC(=O)c1cc2c(cn1)[nH]c1ccccc12` gave a negative logarithm of the IC50 (pIC50) of 6.10.
Take `CCCCN1C(=O)[C@H]2Cc3c([nH]c4ccccc34)[C@H](c3cccc(Cl)c3)N2C1=O`: the pIC50 in assay [1] was 7.30. The same compound gave a negative-log EC50 (pEC50) in assay [2] of under 5.00.
`CCCCN1C(=O)[C@H]2Cc3c([nH]c4ccccc34)[C@H](c3ccccc3OC)N2C1=O` had a pIC50 in assay [1] of 6.00.
The compound `CCCOc1ccccc1-c1nc2[nH]nnc2c(=O)[nH]1` [ZAPRINAST] showed a pIC50 on Phosphodiesterase 3B of under 5.00. The compound further came in with an IC50 on Phosphodiesterase 1 of 2600 nM.
